According to PubChem BioAssay AID1885 (Broad Institute, 2009):
The campaign covered roughly 300,000 compounds. About 4,400 (1.5%) were called active. The sample as a whole holds a higher share of actives than the screen did. Values without a mark were called inactive.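 The calls were made as follows: active = mean inhibition across valid replicates above about 55% (limit read from the data); inconclusive = mean below that limit but half or more replicates reach it; inactive = mean below it, under half of replicates reach it.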

Assay: Trypanosoma cruzi replication blockers in host cells – luminescence, NIH3T3 host cells, primary screen (AID 1885);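 also: signal also drops with host cell toxicity which is not excluded here; 0% = plate median of DMSO wells and 100% = zero luminescence signal; higher percent means less beta-gal luminescence so fewer parasites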
Conditions: T. cruzi beta-gal in NIH3T3, luminescence, 90 h; active compounds read high; concentration not given here
Procedure, shortened: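 System: NIH/3T3 fibroblasts plus reporter T. cruzi. Medium: DMEM plus 2% FBS. Probe or stimulus: 5000 reporter trypomastigotes per well. Compound: single 50 nL compound addition per well in DMSO. Incubation: co-culture of at least 90 h after 3 h attachment. Detection: GalScreen β-gal luminescence, detergent lysis, 60 min. Evaluation: parasite load inhibition, %.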
CCN(CC)CCN(C(=O)c1ccc(S(=O)(=O)N2CCOCC2)cc1)c1nc2cc3c(cc2s1)OCCO3 showed an inhibition of 50.5%. In the case of CCCc1nc2c(c(=O)c3ccccc3n2C)c(=O)n1-c1cc(C)cc(C)c1, the inhibition is reported as 34.2%. In the case of Cc1cccc(NC(=O)Nc2cccc(Oc3c(F)c(F)c(F)c(F)c3F)c2)c1, the inhibition is reported as 68.5% (active). Compound Cc1c(Cl)cccc1NC(=S)N(Cc1ccccc1)Cc1cccnc1 has an inhibition of 18.3%. Compound COc1ccc(C2=NN(C(C)=O)C(c3ccccc3)C2)cc1 (configuration not stated) has an inhibition of -1.39%. With CN(CC(=O)Nc1ccc(S(=O)(=O)N2CCCC2)cc1)Cc1ccc(Cl)c(Cl)c1 the inhibition was 55.8% (active). Cc1c(C(=O)OCC(=O)N2CCCC2=O)oc2ccccc12 showed an inhibition of -3.64%. For COc1ccc(C2CC(c3ccccc3)=NN2C(=O)CSc2nccc(=O)[nH]2)cc1 (configuration not stated), the inhibition was -0.127%. In the case of CCCCCCCNC(=O)C1(CC2CC(c3cccc(Br)c3)=NO2)CCN(C(=O)c2cc(OCC)c(OCC)c(OCC)c2)CC1 (configuration not stated), the inhibition is reported as 28.4%. O=S(=O)(c1ccccc1)N1CCC(c2ccccc2)CC1 showed an inhibition of 0.981%. Work on CCN(CC)CCN(C(=O)c1ccc(N2C(=O)CCC2=O)cc1)c1nc2cc3c(cc2s1)OCO3 yielded an inhibition of 40.8%. In the case of NC(=O)c1ccc(NC(=O)COC(=O)c2c3c(nc4ccccc24)/C(=C\c2ccc4c(c2)OCO4)CCC3)cc1, the inhibition is reported as 69.5% (active). With COc1cc2nc(Cl)nc(NCCO)c2cc1OC the inhibition was -12.7%. CC1CN(S(=O)(=O)c2ccc(C(=O)NN3CCN(C)CC3)cc2)CC(C)O1 (configuration not stated) showed an inhibition of 6.61%. In the case of CCN1CCN(CCNC(=O)c2ccc3c(c2)NC(=O)/C(=C\c2ccc(OC)c(OC)c2)S3)CC1, the inhibition is reported as 11.8%. With CC(C)Nc1nnc(SC(C)C(=O)N(C)C2CCCCC2)s1 (configuration not stated) the inhibition was -3%. CC1(c2ccccc2)NC(=O)N(CC(=O)Nc2cc(Cl)ccc2N2CCOCC2)C1=O (configuration not stated) showed an inhibition of 5.62%. Work on O=C(c1cc(C(=O)N2CCN(c3ccc(F)cc3)CC2)cc([N+](=O)[O-])c1)N1CCN(c2ccc(F)cc2)CC1 yielded an inhibition of 45.8%. In the case of Cc1c(NC(=O)CSc2cccc3cccnc23)c(=O)n(-c2ccccc2)n1C, the inhibition is reported as 67.7% (active). For Fc1ccccc1COc1ccccc1CNCc1ccncc1, the inhibition was 65.1% (active). For CC(=O)c1cc(CN2CCC(n3nccc3NC(=O)c3ccccc3Cl)CC2)cs1, the inhibition was 9.08%. With Cc1nnc(SCC(=O)N2c3ccccc3C(C)(c3ccc(Cl)cc3)CC2(C)C)s1 (configuration not stated) the inhibition was 37.3%. O=C(NNS(=O)(=O)c1ccc([N+](=O)[O-])cc1)C1CCCCC1 gave an inhibition of -10.2%. With COc1ccc(NC(=O)CCNC(=O)Cn2cnc3sc4c(c3c2=O)CCCC4)cc1OC the inhibition was -2.4%. With CCN(CC)CCn1cnc2c1c(=O)[nH]c(=O)n2Cc1ccccc1 the inhibition was -8.26%. Compound O=C(Cc1ccc(S(=O)(=O)N2CCOCC2)s1)N1CCN(c2ccc(C(F)(F)F)cc2[N+](=O)[O-])CC1 has an inhibition of 31%. In the case of COc1ccc(-c2oc(/N=C/N3CCCC3)c(C#N)c2-c2ccc(OC)cc2)cc1, the inhibition is reported as 57.6% (active).
